According to article PMC11302324 (RSC Advances, 2024):

Legend:
[1] = test system: prostate carcinoma (PC-3); test: In vitro cytotoxicity, MTT assay; assay type: cell-based; details: Homo sapiens, read-out: In vitro cytotoxicity IC50 PC-3
Procedure, shortened: (§1)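 Cells seeded at 1×10^5 cells per ml and grown 24 h at 37 °C to a monolayer, then washed twice. Two-fold dilutions of test compound in RPMI with 2% serum; medium-only control wells; doxorubicin positive control. Morphology checked, then MTT stock (5 mg ml⁻¹ in PBS) added and incubated 1-5 h (37 °C, 5% CO₂). Formazan dissolved in DMSO; OD 560 nm minus 620 nm; mean of three determinations; one-way ANOVA.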

CK2 kinase = CK2 kinase (Homo sapiens, UniProt P68400); test: CK2 kinase enzyme inhibitory assay; assay type: biochemical
[2] = test system: colorectal carcinoma (HCT-116); test: In vitro cytotoxicity, MTT assay; assay type: cell-based; details: Homo sapiens, HCT-116, read-out: In vitro cytotoxicity IC50 HCT-116
Procedure, shortened: as §1

[3] = test system: hepatocellular carcinoma (HepG-2); test: In vitro cytotoxicity, MTT assay; assay type: cell-based; details: Homo sapiens, HepG2, read-out: In vitro cytotoxicity IC50 HePG2
Procedure, shortened: as §1

[4] = test system: HepG-2, PC-3, and HCT-116 cell lines; test: In vitro cytotoxicity, MTT assay, stated for the three cell lines together; assay type: cell-based, human
Procedure, shortened: as §1

Sequence of CK2 kinase (P68400 whole entry): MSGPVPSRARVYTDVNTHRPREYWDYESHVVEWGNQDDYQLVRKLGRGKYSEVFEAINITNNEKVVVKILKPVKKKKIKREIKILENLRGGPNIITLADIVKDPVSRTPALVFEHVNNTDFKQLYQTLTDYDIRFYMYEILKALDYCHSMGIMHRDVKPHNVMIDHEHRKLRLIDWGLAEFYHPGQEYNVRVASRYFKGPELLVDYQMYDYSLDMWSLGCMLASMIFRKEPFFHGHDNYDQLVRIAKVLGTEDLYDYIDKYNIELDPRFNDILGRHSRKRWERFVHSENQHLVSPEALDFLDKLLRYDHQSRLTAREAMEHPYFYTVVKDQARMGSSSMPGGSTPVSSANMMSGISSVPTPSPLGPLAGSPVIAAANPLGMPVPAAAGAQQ

Row | SMILES | IC50 [1] [µM] | IC50 (CK2 kinase) [µM] | IC50 [2] [µM] | IC50 [3] [µM] | activity against CK2 kinase (in words) (CK2 kinase; compared with 5b) | cytotoxicity towards three cell lines (in words) [4]
1 | COC(=O)[C@H](CC(C)C)NC(=O)COc1ccc2c(C)cc(=O)oc2c1 [Compound 5b, (S)-Methyl-4-methyl-2-{2-[(4-methyl-2-oxo-2H-chromen-7-yl)oxy]acetamido}pentanoate] | 59.7 ± 4.2 | 0.117 ± 0.005 | 35.1 ± 2.8 | 42.16 ± 0.3 |  | 
2 | COC(=O)[C@@H](NC(=O)COc1ccc2c(C)cc(=O)oc2c1)c1ccccc1 [Compound 5c, (S)-Methyl 2-{2-[(4-methyl-2-oxo-2H-chromen-7-yl)oxy]acetamido}-2-phenylacetate] | 174 ± 1.8 |  | 124 ± 4.4 | 154 ± 2.1 |  | 
3 | Cc1cc(=O)oc2cc(OCC(=O)NCC(=O)NN)ccc12 [Compound 6, N-(2-Hydrazinyl-2-oxoethyl)-2-[(4-methyl-2-oxo-2H-chromen-7-yl)oxy]acetamide] | 168 ± 4.3 |  | 171 ± 4.2 | 168 ± 4.4 |  | 
4 | COC(=O)CNC(=O)CNC(=O)COc1ccc2c(C)cc(=O)oc2c1 [Compound 7a, Methyl 2-{2-[2-[(4-methyl-2-oxo-2H-chromen-7-yl)oxy]acetamido]acetamido}acetate] | 172.3 ± 1.4 |  | 137 ± 2.4 | 174 ± 3.4 |  | 
5 | COC(=O)[C@@H](NC(=O)CNC(=O)COc1ccc2c(C)cc(=O)oc2c1)c1ccccc1 [Compound 7c, (S)-Methyl2-{2-{2-[(4-methyl-2-oxo-2H-chromen-7-yl)oxy]acetamido}acetamido}-2-phenylacetate] | 16.1 ± 4.6 | 0.461 ± 0.02 | 16 ± 4.1 | 34.1 ± 4.2 | less active | 
6 | COC(=O)[C@@H](CC(C)C)NC(=O)CNC(=O)CNC(=O)COc1ccc2c(C)cc(=O)oc2c1 [Compound 9b, (R)-Methyl4-methyl-2-{2-{2-{2-[(4-methyl-2-oxo-2H-chromen-7-yl)oxy]acetamido}acetamido}acetamido}pentanoate] | 85.5 ± 0.4 |  | 169.1 ± 0.3 | 298.8 ± 0.3 |  | relatively weak cytotoxicity
7 | COc1cccc2c1C(=O)c1c(O)c3c(c(O)c1C2=O)C[C@@](O)(C(=O)CO)C[C@@H]3O[C@H]1C[C@H](N)[C@H](O)[C@H](C)O1 [Doxorubicin, reference compound] | 57.3 ± 0.6 |  | 61.01 ± 0.3 | 108 ± 0.6 |  | 
